In brackets after ≈: the same amount, converted by molar mass.
What was measured:
[1] = Kinetic solubility of the compound in water at pH 7 by HPLC analysis; type: physicochemical; settings: read-out: Kinetic_solubility
[2] = Metabolic stability of the compound in CD-1 mouse liver microsomes assessed as compound remaining after 1 hr; type: ADME, Microsome; settings: read-out: Stability
How it was run: (§1)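 Pooled human or CD-1 mouse liver microsomes incubated with compound for 1 h. Percentage of compound remaining calculated from analyte/internal standard peak area ratios.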

[3] = tested on: Mycobacterium tuberculosis; assay: Antimicrobial activity against Mycobacterium tuberculosis infected in BALB/c mouse assessed as fold reduction in lung CFU at 100 mg/kg, po administered 11 days after post infection qd for 5 days per week for 3 weeks relative to PA-824; type: functional
How it was run: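 Groups of 7 M. tb-infected BALB/c mice dosed orally at 100 mg/kg daily, 5 days/week for 3 weeks, starting on day 11 postinfection. Readout is the average lung CFU reduction in treated mice divided by the average CFU reduction in mice given the reference nitroimidazooxazine.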

[4] = Metabolic stability of the compound in human liver microsomes assessed as compound remaining after 1 hr; type: ADME, Microsome; settings: read-out: Stability; how it was run: as §1
[5] = AUC (0 to infinity) in CD-1 mouse plasma at 40 mg/kg, po; type: ADME, organism-based; parameters: dose 40 mg/kg, route oral, time infinity
How it was run: (§2)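 CD-1 mice given a single oral dose of 40 mg/kg, suspended in 0.5% carboxymethylcellulose/0.08% Tween 80 in water. Plasma and lung samples quantified by LC-MS/MS. AUC extrapolated to infinity. Lung/plasma ratio is lung AUC divided by plasma AUC.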

[6] = AUC (0 to infinity) in CD-1 mouse lung at 40 mg/kg, po; type: ADME, organism-based; parameters: dose 40 mg/kg, route oral, time infinity; how it was run: as §2
[7] = Half life in CD-1 mouse plasma at 40 mg/kg, po; type: ADME, organism-based; parameters: dose 40 mg/kg, route oral; how it was run: as §2
[8] = Ratio AUC (0 to infinity) in CD-1 mouse lung to AUC (0 to infinity) in CD-1 mouse plasma at 40 mg/kg, po; type: ADME, organism-based; parameters: dose 40 mg/kg, route oral; settings: read-out: Ratio AUC; how it was run: as §2
[9] = Cmax in CD-1 mouse lung at 40 mg/kg, po; type: ADME, organism-based; parameters: dose 40 mg/kg, route oral; how it was run: as §2
[10] = Cmax in CD-1 mouse plasma at 40 mg/kg, po; type: ADME, organism-based; parameters: dose 40 mg/kg, route oral; how it was run: as §2
[11] = tested on: Mycobacterium tuberculosis; assay: Antimicrobial activity against Mycobacterium tuberculosis infected in BALB/c mouse assessed as fold reduction in lung CFU at 100 mg/kg, po administered 70 days after post infection qd for 5 days per week for 3 weeks relative to OPC-67683; type: functional
How it was run: (§3)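 Chronic infection model in M. tb-infected BALB/c mice: oral dosing at 100 mg/kg daily, 5 days/week for 3 weeks, beginning about 70 days postinfection. Result expressed as fold lung CFU reduction relative to the reference drug.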

[12] = Half life in CD-1 mouse lung at 40 mg/kg, po; type: ADME, organism-based; parameters: dose 40 mg/kg, route oral; how it was run: as §2
[13] = tested on: Mycobacterium tuberculosis; assay: Antimicrobial activity against Mycobacterium tuberculosis infected in BALB/c mouse assessed as fold reduction in lung CFU at 100 mg/kg, po administered 70 days after post infection qd for 5 days per week for 3 weeks; type: functional; how it was run: as §3
[14] = tested on: Mycobacterium tuberculosis; assay: Antimicrobial activity against Mycobacterium tuberculosis infected in chronic BALB/c mouse infection model assessed as fold reduction in lung CFU at 100 mg/kg, po dministered 50 days after post infection qd for 5 days per week for 3 weeks; type: functional
[15] = Plasma protein binding in human at 10 uM; type: ADME, cell-free; settings: read-out: PPB (converted)
How it was run: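 Human plasma protein binding measured by equilibrium dialysis, with overnight incubation of compound at 10 μM containing 1% DMSO.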

[16] = Octanol-water partition coefficient, log P of the compound by shake-flask method; type: physicochemical
How it was run: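 Octanol-water partition coefficient measured by the shake-flask method.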

[17] = Thermodynamic solubility of the compound at pH 7.4; type: physicochemical; settings: buffer, read-out: Therm_solubility
[18] = Thermodynamic solubility of the compound at pH 1; type: physicochemical; settings: buffer, read-out: Therm_solubility
[19] = tested on: Salmonella typhimurium; assay: Induction of mutagenesis in Salmonella Typhimurium TA100 in absence of rat liver S9 fraction by Ames test; type: toxicity, organism-based; settings: salmonella enterica subsp. enterica serovar typhimurium
How it was run: (§4)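 MicroAmes reverse mutation screen in Salmonella TA98 and TA100, preincubated with and without rat liver S9, at 0.25-250 μg/well.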

[20] = tested on: Salmonella typhimurium; assay: Induction of mutagenesis in Salmonella Typhimurium TA100 in presence of rat liver S9 fraction by Ames test; type: toxicity, organism-based; settings: salmonella enterica subsp. enterica serovar typhimurium; how it was run: as §4
[21] = tested on: Salmonella typhimurium; assay: Induction of mutagenesis in Salmonella Typhimurium TA98 in absence of rat liver S9 fraction by Ames test; type: toxicity, organism-based; settings: salmonella enterica subsp. enterica serovar typhimurium; how it was run: as §4
[22] = tested on: Salmonella typhimurium; assay: Induction of mutagenesis in Salmonella Typhimurium TA98 in presence of rat liver S9 fraction by Ames test; type: toxicity, organism-based; settings: salmonella enterica subsp. enterica serovar typhimurium; how it was run: as §4

## O=C(N[C@@H]1COc2nc([N+](=O)[O-])cn2C1)c1ccc(OC(F)(F)F)cc1
[1]
  solubility kinetic: 109 µg/mL (≈ 293 µM)

## CN(C(=O)c1ccc(OC(F)(F)F)cc1)[C@@H]1COc2nc([N+](=O)[O-])cn2C1
[1]
  solubility kinetic: 17 µg/mL (≈ 44 µM)

## O=[N+]([O-])c1cn2c(n1)OC[C@@H](NS(=O)(=O)c1ccc(OC(F)(F)F)cc1)C2
[1]
  solubility kinetic: 6.1 µg/mL (≈ 14.9 µM)

## CN([C@@H]1COc2nc([N+](=O)[O-])cn2C1)S(=O)(=O)c1ccc(OC(F)(F)F)cc1
[1]
  solubility kinetic: 15 µg/mL (≈ 35.5 µM)

## O=C(CN[C@@H]1COc2nc([N+](=O)[O-])cn2C1)c1ccc(OC(F)(F)F)cc1
[1]
  solubility kinetic: 21 µg/mL (≈ 54.4 µM)

## O=C(Nc1ccc(OC(F)(F)F)cc1)N[C@@H]1COc2nc([N+](=O)[O-])cn2C1
[1]
  solubility kinetic: 93 µg/mL (≈ 240 µM)

## O=C(N[C@@H]1COc2nc([N+](=O)[O-])cn2C1)OCc1ccc(-c2ccc(OC(F)(F)F)cc2)cc1
[1]
  solubility kinetic: 0.67 µg/mL (≈ 1.4 µM)

## O=C(Nc1cccc(-c2ccc(OC(F)(F)F)cc2)c1)N[C@@H]1COc2nc([N+](=O)[O-])cn2C1
[2]
  remaining at 1 h: 88%
[3]
  fold change (FC): <0.01
[4]
  remaining at 1 h: 86%
[1]
  solubility kinetic: 3 µg/mL (≈ 6.47 µM)

## O=C(Nc1ccc(-c2ccc(OC(F)(F)F)cc2)cc1)N[C@@H]1COc2nc([N+](=O)[O-])cn2C1
[5]
  AUC(0-inf): 6610 ng·h/mL
[6]
  AUC(0-inf): > 60000 ng·h/mL
[7]
  half-life: 6.3 h
[2]
  remaining at 1 h: 90%
[3]
  fold change (FC): 1
[8]
  Kp: > 9
[4]
  remaining at 1 h: 91%
[9]
  Cmax: 4700 ng/mL
[10]
  Cmax: 480 ng/mL
[1]
  solubility kinetic: 0.17 µg/mL (≈ 0.367 µM)

## O=C(NCc1ccc(-c2ccc(OC(F)(F)F)cc2)cc1)N[C@@H]1COc2nc([N+](=O)[O-])cn2C1
[1]
  solubility kinetic: 0.94 µg/mL (≈ 1.97 µM)

## O=C(Nc1cccc(-c2ccc(OC(F)(F)F)cc2)c1)O[C@@H]1COc2nc([N+](=O)[O-])cn2C1
[2]
  remaining at 1 h: 93%
[3]
  fold change (FC): 3.4
[4]
  remaining at 1 h: 88%
[1]
  solubility kinetic: 0.07 µg/mL (≈ 0.151 µM)

## O=C(Nc1cccc(-c2ccc(C(F)(F)F)nc2)c1)O[C@@H]1COc2nc([N+](=O)[O-])cn2C1
[2]
  remaining at 1 h: 80%
[3]
  fold change (FC): 0.02
[4]
  remaining at 1 h: 89%
[1]
  solubility kinetic: 5.8 µg/mL (≈ 12.9 µM)

## O=C(Nc1ccc(-c2ccc(OC(F)(F)F)cc2)cc1)O[C@@H]1COc2nc([N+](=O)[O-])cn2C1
[5]
  AUC(0-inf): 44900 ng·h/mL
[6]
  AUC(0-inf): > 136000 ng·h/mL
[7]
  half-life: 62.3 h
[2]
  remaining at 1 h: 98%
[3]
  fold change (FC): 5
[8]
  Kp: > 3
[4]
  remaining at 1 h: 100%
[11]
  fold change (FC): 0.35
[9]
  Cmax: 6900 ng/mL
[10]
  Cmax: 520 ng/mL

## O=C(NCc1ccc(-c2ccc(OC(F)(F)F)cc2)cc1)O[C@@H]1COc2nc([N+](=O)[O-])cn2C1
[1]
  solubility kinetic: 0.34 µg/mL (≈ 0.711 µM)

## O=C(O[C@@H]1COc2nc([N+](=O)[O-])cn2C1)N1CC[C@H](Oc2ccc(OC(F)(F)F)cc2)C1
[1]
  solubility kinetic: 21 µg/mL (≈ 45.8 µM)

## O=C(O[C@@H]1COc2nc([N+](=O)[O-])cn2C1)N1CCC(Oc2ccc(C(F)(F)F)nc2)CC1
[1]
  solubility kinetic: 94 µg/mL (≈ 206 µM)

## CN(Cc1ccc(OC(F)(F)F)cc1)C1CCN(C(=O)O[C@@H]2COc3nc([N+](=O)[O-])cn3C2)CC1
[1]
  solubility kinetic: 11 µg/mL (≈ 22 µM)

## O=C(COc1ccc(-c2ccc(OC(F)(F)F)cc2)cc1)N[C@@H]1COc2nc([N+](=O)[O-])cn2C1
[1]
  solubility kinetic: 0.96 µg/mL (≈ 2.01 µM)

## O=C(Cc1ccc(-c2ccc(OC(F)(F)F)cc2)cc1)N[C@@H]1COc2nc([N+](=O)[O-])cn2C1
[1]
  solubility kinetic: 1.8 µg/mL (≈ 3.89 µM)

## O=C(CO[C@@H]1COc2nc([N+](=O)[O-])cn2C1)Nc1ccc(OC(F)(F)F)cc1
[2]
  remaining at 1 h: 85%
[3]
  fold change (FC): 0.33
[4]
  remaining at 1 h: 100%
[1]
  solubility kinetic: 68 µg/mL (≈ 169 µM)

## CN(C(=O)N(C)[C@@H]1COc2nc([N+](=O)[O-])cn2C1)c1ccc(OC(F)(F)F)cc1
[1]
  solubility kinetic: 38 µg/mL (≈ 91.5 µM)

## O=[N+]([O-])c1cn2c(n1)OC[C@@H](NC(=S)Nc1ccc(OC(F)(F)F)cc1)C2
[1]
  solubility kinetic: 12 µg/mL (≈ 29.8 µM)

## O=C(NCc1ccc(OC(F)(F)F)cc1)N[C@@H]1COc2nc([N+](=O)[O-])cn2C1
[1]
  solubility kinetic: 32 µg/mL (≈ 79.7 µM)

## O=C(Nc1ccc(OC(F)(F)F)cc1)O[C@@H]1COc2nc([N+](=O)[O-])cn2C1
[5]
  AUC(0-inf): 28500 ng·h/mL
[6]
  AUC(0-inf): 43300 ng·h/mL
[7]
  half-life: 9.8 h
[12]
  half-life: 4.1 h
[2]
  remaining at 1 h: 89%
[3]
  fold change (FC): 0.39
[8]
  Kp: 1.5
[4]
  remaining at 1 h: 88%
[11]
  fold change (FC): 0.02
[9]
  Cmax: 3800 ng/mL
[10]
  Cmax: 1400 ng/mL
[1]
  solubility kinetic: 5.4 µg/mL (≈ 13.9 µM)

## CN(C(=O)O[C@@H]1COc2nc([N+](=O)[O-])cn2C1)c1ccc(OC(F)(F)F)cc1
[2]
  remaining at 1 h: 1%
[3]
  fold change (FC): 5.3
[4]
  remaining at 1 h: 37%
[1]
  solubility kinetic: 18 µg/mL (≈ 44.7 µM)

## O=C(NCc1ccc(OC(F)(F)F)cc1)O[C@@H]1COc2nc([N+](=O)[O-])cn2C1
[1]
  solubility kinetic: 10 µg/mL (≈ 24.9 µM)

## C[C@]1(COc2ccc(N3CCC(Oc4ccc(OC(F)(F)F)cc4)CC3)cc2)Cn2cc([N+](=O)[O-])nc2O1
[13]
  fold change (FC): 3
[14]
  fold change (FC): 3

## O=C(COc1ccc(OC(F)(F)F)cc1)N[C@@H]1COc2nc([N+](=O)[O-])cn2C1
[1]
  solubility kinetic: 43 µg/mL (≈ 107 µM)

## O=[N+]([O-])c1cn2c(n1)OC[C@@H](NCc1ccc(OC(F)(F)F)cc1)C2
[1]
  solubility kinetic: 131 µg/mL (≈ 366 µM)

## O=[N+]([O-])c1cn2c(n1)OC[C@@H](OCc1ccc(OC(F)(F)F)cc1)C2 [PRETOMANID]
[15]
  fraction unbound at 10 µM: 0.06
[16]
  logP: 2.52
[17]
  solubility thermodynamic: 30 µM (≈ 10.8 µg/mL)
[18]
  solubility thermodynamic: 30 µM (≈ 10.8 µg/mL)
[19]
  Activity: Non-toxic
[20]
  Activity: Non-toxic
[21]
  Activity: Non-toxic
[13]
  fold change (FC): 2
[22]
  Activity: Non-toxic
